Measured values taken from PMC12371875 (Journal of Agricultural and Food Chemistry, 2025).
Values after ≈ are worked out from the molar mass of the structure shown.

Assays:
yeast α-glucosidase = details: ref Suttithumsatid and co-workers, 2022; cited from earlier work
rat intestinal sucrase = rat intestinal sucrase (Rattus norvegicus, UniProt P23739); test: Kinetic study of α-glucosidase inhibition; type: biochemical
Outline: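 Test compound in phosphate buffer pH 6.9 with rat intestinal α-glucosidase. Sucrose was varied over 20–100 mM, with and without inhibitor, and incubated at 37 °C for 40 min. […] Lineweaver–Burk plots gave the inhibition type. Secondary plots of slopes and intercepts against inhibitor concentration gave Ki and Ki′.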

rat intestinal maltase = test: Kinetic study of α-glucosidase inhibition; type: biochemical
Outline: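 Rat intestinal α-glucosidase with test compound in phosphate buffer pH 6.9. Maltose was varied over 2–10 mM, with and without inhibitor, and the mixture was incubated at 37 °C for 10 min. […] Inhibition type came from Lineweaver–Burk plots. Ki and Ki′ came from secondary plots of slopes and intercepts versus inhibitor concentration.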

[1] = dissociation constant of ESI complex, secondary plots

Sequence of rat intestinal sucrase (P23739 whole entry): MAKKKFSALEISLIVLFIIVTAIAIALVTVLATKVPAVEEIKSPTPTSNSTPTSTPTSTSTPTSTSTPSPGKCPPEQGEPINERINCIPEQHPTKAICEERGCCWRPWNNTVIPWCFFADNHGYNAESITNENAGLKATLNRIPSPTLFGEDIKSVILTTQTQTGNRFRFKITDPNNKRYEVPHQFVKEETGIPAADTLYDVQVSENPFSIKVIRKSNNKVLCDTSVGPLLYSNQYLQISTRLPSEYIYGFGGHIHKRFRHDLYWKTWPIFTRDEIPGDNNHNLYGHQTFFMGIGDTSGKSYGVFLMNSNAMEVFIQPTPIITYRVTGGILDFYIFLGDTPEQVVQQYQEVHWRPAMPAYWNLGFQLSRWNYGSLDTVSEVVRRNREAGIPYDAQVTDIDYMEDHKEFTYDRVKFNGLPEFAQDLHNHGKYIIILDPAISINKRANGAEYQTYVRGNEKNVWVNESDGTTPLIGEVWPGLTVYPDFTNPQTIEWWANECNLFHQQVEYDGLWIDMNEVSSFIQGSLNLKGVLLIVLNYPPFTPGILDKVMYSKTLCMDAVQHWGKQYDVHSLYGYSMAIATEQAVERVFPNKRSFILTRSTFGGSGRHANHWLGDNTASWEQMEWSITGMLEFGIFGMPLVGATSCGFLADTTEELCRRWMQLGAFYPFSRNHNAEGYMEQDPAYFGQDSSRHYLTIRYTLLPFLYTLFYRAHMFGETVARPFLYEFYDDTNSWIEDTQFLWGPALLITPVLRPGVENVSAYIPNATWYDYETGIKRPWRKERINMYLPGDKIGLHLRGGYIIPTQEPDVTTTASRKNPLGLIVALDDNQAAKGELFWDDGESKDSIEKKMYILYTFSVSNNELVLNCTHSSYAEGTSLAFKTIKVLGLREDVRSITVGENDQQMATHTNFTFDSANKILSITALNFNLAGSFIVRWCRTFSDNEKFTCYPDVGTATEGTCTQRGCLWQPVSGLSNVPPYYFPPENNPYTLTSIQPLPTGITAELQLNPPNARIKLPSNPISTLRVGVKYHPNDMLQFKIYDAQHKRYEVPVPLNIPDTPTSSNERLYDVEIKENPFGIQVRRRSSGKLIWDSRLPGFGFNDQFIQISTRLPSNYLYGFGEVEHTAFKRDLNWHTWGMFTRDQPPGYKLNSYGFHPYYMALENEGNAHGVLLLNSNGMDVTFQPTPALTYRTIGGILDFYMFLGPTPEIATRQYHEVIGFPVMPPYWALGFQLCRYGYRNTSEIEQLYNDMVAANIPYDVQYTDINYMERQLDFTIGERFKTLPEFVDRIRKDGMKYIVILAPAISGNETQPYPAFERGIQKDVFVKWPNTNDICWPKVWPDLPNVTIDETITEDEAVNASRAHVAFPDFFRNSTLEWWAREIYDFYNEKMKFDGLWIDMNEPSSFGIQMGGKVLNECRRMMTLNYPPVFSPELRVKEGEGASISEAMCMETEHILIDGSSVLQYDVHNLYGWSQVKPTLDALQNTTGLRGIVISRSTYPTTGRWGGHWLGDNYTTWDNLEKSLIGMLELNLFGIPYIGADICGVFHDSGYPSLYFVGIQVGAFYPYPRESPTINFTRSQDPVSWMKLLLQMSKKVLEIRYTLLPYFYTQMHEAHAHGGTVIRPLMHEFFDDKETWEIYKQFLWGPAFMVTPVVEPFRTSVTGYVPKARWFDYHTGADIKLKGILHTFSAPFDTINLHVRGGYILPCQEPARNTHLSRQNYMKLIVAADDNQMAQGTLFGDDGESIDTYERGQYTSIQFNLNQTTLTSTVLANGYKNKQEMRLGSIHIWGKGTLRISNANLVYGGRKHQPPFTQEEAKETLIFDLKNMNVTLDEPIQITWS

SMILES | IC50, yeast α-glucosidase inhibition (yeast α-glucosidase) [µg/mL] | Inhibition type, sucrase (rat intestinal sucrase; Lineweaver–Burk plots, sucrose 20–100 mM) | Ki′, sucrase (rat intestinal sucrase; [1]) [µM] | Inhibition type, maltase (rat intestinal maltase; Lineweaver–Burk plots, maltose 2–10 mM) | Ki′, maltase (rat intestinal maltase; [1]) [µM]
C=C(C)[C@@H]1CCC(C)=C[C@H]1c1c(O)cc(CCCCC)cc1O [CBD] | 5.5 (≈ 17.5 µM) |  |  |  | 
CCCCCc1cc(O)c2c(c1)OC(C)(C)c1ccc(C)cc1-2 [Compound 15, cannabinol] |  | Uncompetitive | 434.8 | Uncompetitive | 196.4
